Measurements as given in ChEMBL document CHEMBL4513216, “Probing the Open Global Health Chemical Diversity Library for Multistage-Active Starting Points for Next-Generation Antimalarials” (ACS Infect Dis, 2020).

Assay: Toxicity liver stage against HepG2, at 10uM
Assay type: cell-based
Set-up: test concentration 10 uM, cell line HepG2-A16-CD81EGFP
Details: human, HepG2-A16-CD81EGFP cells; read-out: INHIBITION
Outline: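 Uninfected HepG2-A16-CD81EGFP cells, 3 × 10^3 per well, 1536-well, plated on prespotted compound at 10 μM final, parasite-free screening media added to match infected plates; puromycin 10 μM positive, DMSO 0.5% negative; run in parallel with 48 h PbLuc assay at 37 °C, 5% CO2; viability by CellTiter-Glo luminescence, normalized to controls.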

Compound | cytotoxicity at 10 µM
CN(Cc1cnn(C)c1)C(=O)CN1CCCC(Cn2cncn2)C1 (stereo unspecified) | -0.808%
Cn1ccnc1-c1cnn(CC(=O)Nc2ccnn2C)c1 | -10.1%
CCn1ncc(CN2C[C@@H]3CCCN3C[C@@H]2CCSC)c1C | -27.3%
N#Cc1cccc(N2CC3(CCN(C(=O)NC4CC4)C3)CC2=O)c1 (stereo unspecified) | -0.987%
CNc1cc(N2CCCC2CNCc2cccnc2)ncn1 (stereo unspecified) | -11.5%
COc1nccc(N2CC[C@H](N3CCOCC3)[C@H](CCCO)C2)c1C#N | -148%
CN(CCc1ccncc1)Cc1nccn1Cc1ccccc1 | 15.1%
CNC(=O)c1cccc(CN2CCC(N(C)Cc3noc(C)n3)C2)c1 (stereo unspecified) | 4.37%
O=C(CCc1ccc(-c2ccccc2)[nH]1)N1CCCC(n2ccnc2)C1 (stereo unspecified) | -15.7%
COc1ccc(NC2CCc3c2[nH]c(=O)n(C2CCCCC2)c3=O)cc1 (stereo unspecified) | 2%
COc1cccc(CNCc2nc3ccccc3c(=O)[nH]2)c1 | 1.26%
O=C(C1CCOC1)N1CCC2(CCNCC2)C1 (stereo unspecified) | 7.62%
CCN1CC(COC(=O)c2cc(C)nn2CC)CC1=O (stereo unspecified) | -3.37%
O=C(CNC(=O)c1ccoc1)NCCOc1ccc2c(c1)CCC2 | -7.98%
O=C(Cc1cnccn1)N1C[C@@H]2CC[C@H]1CN(Cc1cscn1)C2 | 1.88%
COc1ccsc1C(=O)Nc1cc(Br)c(=O)n(C)c1 | -11%
O=C(Nc1cccc(CN2CCOC2=O)c1)N1CCCCCC1 | 18.6%
CCOCC(O)CN1CCN(C(=O)Cc2cccc(C)c2)CC1 (stereo unspecified) | -7.1%
Cc1ccc(N2CCN(C3CCc4ccccc4C3)CC2)nn1 (stereo unspecified) | -0.75%

Compound | cytotoxicity at 10 µM
CS(=O)(=O)N1CC[C@@H]2OC(COCC(=O)N3CCCC3)CC[C@@H]21 (stereo partly specified) | 1.56%
Cc1ccc(NC(C(N)=O)c2ccc(F)cc2)cc1 (stereo unspecified) | 9.19%
c1ccc(-c2nnc(C3CCCN(CC4CCCCC4)C3)o2)nc1 (stereo unspecified) | -28.5%
Fc1cccc(-c2cccc(N3CCC(NC4CCCOC4)CC3)c2)c1 (stereo unspecified) | 12%
CNC(=O)C1(Cc2cc(C(C)C)no2)CCN(Cc2ccccn2)C1 (stereo unspecified) | 6.24%
COc1ccccc1C(C)(C)NC(=O)Nc1ccc(F)c(C(N)=O)c1 | -145%
COc1ccc(C2SCC(=O)Nc3ccsc32)cc1OC (stereo unspecified) | -0.898%
Cc1ccc(S(=O)(=O)N2CCCC(c3n[nH]cc3C(=O)N(C)C)C2)cc1 (stereo unspecified) | 6.91%
N#Cc1ccc(CC(=O)N2CCCC(n3cccn3)C2)cc1 (stereo unspecified) | -1.95%
CCn1ncnc1C(C)Nc1cc(C2CC2)ncn1 (stereo unspecified) | 2.33%
COC(C)(C)CC(C)NCc1cn2ccccc2n1 (stereo unspecified) | -3.48%
CN1CCN(C(=O)c2ncn3c2CNS(=O)(=O)c2ccccc2-3)CC1 | 4.5%
O=S(=O)(C1CC1)N1CC[C@H](OCC2CC2)[C@@H]1Cc1cccnc1 | 8.13%
CC(C)N1CCC(C(=O)NC[C@H]2CCc3ccccc3O2)CC1 | 11.1%
COc1c(CNCc2cccc(Cn3cccn3)c2)c(C)nn1C | 1.33%
CC(C)Oc1ncccc1CNC(=O)c1ccc(=O)[nH]n1 | -23.8%
CCOC(=O)c1n[nH]cc1-c1cncn1CC(C)n1nc(C)cc1C (stereo unspecified) | 2.25%
CCn1ccc(-c2cc(C(=O)O)n3ncc(Cl)c3n2)n1 | -3.05%
CCCN(CCC)C(=O)c1sc(C)nc1C | 3.05%

Compound | cytotoxicity at 10 µM
CN(C)CC(=O)Nc1ccc(C(=O)N(C)CCc2cn[nH]c2)cc1 | 2.2%
CCOC(=O)N1CCN(CC(=O)Nc2nnc(CC)s2)CC1 | -8.94%
O=C(CNC(=O)C1CCCC1)NCC(O)c1ccc2ccccc2c1 (stereo unspecified) | 0.587%
Cc1nc(C)n(CC2CCCN(Cc3cccc(F)c3F)C2)n1 (stereo unspecified) | -10.3%
Cc1ccc(C(=O)Nc2ccc(N(C)C)cn2)n1C | -2.48%
O=S(=O)(NCC1COc2ccccc2C1)N1CCOCC1 (stereo unspecified) | -1.5%
c1cnnc(N2CCCC2CNc2ncnc3sccc23)c1 (stereo unspecified) | -12.9%
O=C(c1cccc(Cl)c1)N1CC[C@H]2[C@H]1CCN2CC1CCOCC1 | -0.696%
CN(Cc1cnn(C)c1)C(=O)NC1CCS(=O)(=O)C1 (stereo unspecified) | -14.4%
c1csc(CN2CCO[C@H]3[C@H](OCC4CCCC4)CC[C@@H]32)n1 | 6.09%
CC(=O)N1CCC(C(=O)NC2CC(C)(C)Oc3cc(C)ccc32)CC1 (stereo unspecified) | -5.41%
COCCc1noc(CNC2CCCN(c3cccnn3)C2)n1 (stereo unspecified) | -13.7%
Cn1cccc1C(=O)N[C@@H]1CN(Cc2cccs2)[C@@H]2COC[C@@H]21 | 8.88%
Cc1nc(C)n(CC2CCCN2CC(=O)NCCC#N)n1 (stereo unspecified) | -2.78%
COc1nc2cc(C)ccc2cc1CN(C)Cc1cc(C)[nH]n1 | 4.3%
CCN1C[C@H]2C3(CCN(S(C)(=O)=O)CC3)CC[C@@]2(C(=O)N(C)C)C1 | -107%
CCS(=O)(=O)N1CCC(c2nnc(CN3CCCCCC3)n2C)CC1 | -8.01%
Cc1cc(C)c2ncn(CCOCCO)c(=O)c2c1 | 8.17%
